Results from ChEMBL document CHEMBL3272230, “Hypoglycemic alpha-cycloalkylphenylmehtyl, furanalkyl, and thiophenealkyl lactamimides” (1976).

What was measured:
Assay type in all cases: functional
Rattus norvegicus [1] = test: Hypoglycemic activity in fasted glucose primed Sprague-Dawley rat assessed as plasma glucose level at 50 mg/kg administered via oral gavage measured after 2 hrs by glucose-oxidase method relative to control
How it was run: (§1)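 Young male Sprague-Dawley rats, 105-115 g, fasted overnight. Glucose 1 g/kg given subcutaneously, then test compound immediately by gavage. Blood taken 2 h later and plasma glucose measured by glucose oxidase. Six treated rats per group against six glucose-primed controls given vehicle only by gavage. Result expressed as % reduction versus control; values over 20% significant at p ≤ 0.05.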

Rattus norvegicus [2] = test: Hypoglycemic activity in fasted glucose primed Sprague-Dawley rat assessed as plasma glucose level at 12.5 mg/kg administered via oral gavage measured after 2 hrs by glucose-oxidase method relative to control; how it was run: as §1
Rattus norvegicus [3] = test: Hypoglycemic activity in fasted glucose primed Sprague-Dawley rat assessed as plasma glucose level at 25 mg/kg administered via oral gavage measured after 2 hrs by glucose-oxidase method relative to control; how it was run: as §1
Rattus norvegicus [4] = test: Hypoglycemic activity in fasted glucose primed Sprague-Dawley rat assessed as plasma glucose level at 100 mg/kg administered via oral gavage measured after 2 hrs by glucose-oxidase method relative to control; how it was run: as §1
Rattus norvegicus [5] = test: Hypoglycemic activity in fasted glucose primed Sprague-Dawley rat assessed as plasma glucose level at 6 mg/kg administered via oral gavage measured after 2 hrs by glucose-oxidase method relative to control
Rattus norvegicus [6] = test: Hypoglycemic activity in fasted glucose primed Sprague-Dawley rat assessed as plasma glucose level at 200 mg/kg administered via oral gavage measured after 2 hrs by glucose-oxidase method relative to control; how it was run: as §1

| SMILES | inhibition in vivo at 50 mg/kg (Rattus norvegicus [1]) [%] | inhibition in vivo at 12.5 mg/kg (Rattus norvegicus [2]) [%] | inhibition in vivo at 25 mg/kg (Rattus norvegicus [3]) [%] | inhibition in vivo at 100 mg/kg (Rattus norvegicus [4]) [%] | inhibition in vivo at 6 mg/kg (Rattus norvegicus [5]) [%] | inhibition in vivo at 200 mg/kg (Rattus norvegicus [6]) [%] |
| --- | --- | --- | --- | --- | --- | --- |
| Cc1ccc(C(/N=C2\CCCCCN2)C2CC2)c(C)c1 (stereo unspecified) | 43 | 14 | 29 | 56 |  |  |
| c1csc(C(/N=C2\CCCCN2)C2CC2)c1 (stereo unspecified) |  |  |  | 28 |  |  |
| c1ccc(C(/N=C2\CCCCCN2)c2cccs2)cc1 (stereo unspecified) | 46 | 23 | 36 | 50 |  |  |
| c1ccc(C(/N=C2\CCCCN2)c2ccccc2)cc1 | 52 | 41 | 42 | 46 | 12 |  |
| CCC(Cc1cccs1)/N=C1\CCCCCN1 (stereo unspecified) |  | 10 |  | 54 |  |  |
| COc1ccc(C(/N=C2\CCCCCN2)C2CC2)cc1 (stereo unspecified) |  | 1 |  | 40 |  |  |
| Cc1ccc(C(/N=C2\CCCCCCCN2)C2CC2)c(C)c1 (stereo unspecified) | 47 | 17 | 37 | 61 |  |  |
| CC(/N=C1\CCCCCN1)C(C)c1cccs1 (stereo unspecified) |  | 0 |  | 46 |  |  |
| c1ccc(C(/N=C2\CCCCN2)C2CC2)cc1 (stereo unspecified) | 33 | 1 | 23 | 36 |  |  |
| c1ccc(C(/N=C2\CCCCN2)c2ccco2)cc1 (stereo unspecified) | 28 | 13 | 10 | 27 |  |  |
| CCC(Cc1cccs1)/N=C1\CCC(C(C)(C)C)CCN1 (stereo unspecified) |  |  |  | 32 |  |  |
| CCC(Cc1cccs1)/N=C1\CCCCCCCN1 (stereo unspecified) |  | 31 |  | 68 |  |  |
| c1ccc(C(/N=C2\CCCCN2)c2cccs2)cc1 (stereo unspecified) |  | 13 | 31 | 32 |  |  |
| c1ccc(C(/N=C2\CCCCCN2)c2ccco2)cc1 (stereo unspecified) | 37 | 5 | 34 | 52 |  |  |
| C1CCN/C(=N/[C@@H]2CCC[C@@H]2C2CCCCC2)CC1 | 49 | 33 | 42 | 53 | 13 |  |
| c1ccc(C(/N=C2\CCCCCN2)C2CCCCCC2)cc1 (stereo unspecified) |  |  |  | 6 |  |  |
| CCC(Cc1cccs1)/N=C1\CCCCN1 (stereo unspecified) |  | 9 |  | 42 |  |  |
| c1ccc2c(C(/N=C3\CCCCCN3)C3CC3)cccc2c1 (stereo unspecified) |  |  |  | 21 |  |  |

| SMILES | inhibition in vivo at 50 mg/kg (Rattus norvegicus [1]) [%] | inhibition in vivo at 12.5 mg/kg (Rattus norvegicus [2]) [%] | inhibition in vivo at 25 mg/kg (Rattus norvegicus [3]) [%] | inhibition in vivo at 100 mg/kg (Rattus norvegicus [4]) [%] | inhibition in vivo at 6 mg/kg (Rattus norvegicus [5]) [%] | inhibition in vivo at 200 mg/kg (Rattus norvegicus [6]) [%] |
| --- | --- | --- | --- | --- | --- | --- |
| CCCCNC(=O)NS(=O)(=O)c1ccc(C)cc1 [TOLBUTAMIDE] | 43 | 16 | 29 | 41 |  |  |
| c1coc(C/N=C2\CCCCCN2)c1 |  |  |  | 0 |  | 0 |
| c1ccc(C(/N=C2\CCCCCN2)C2CCCCC2)cc1 (stereo unspecified) |  |  |  | 0 |  |  |
| c1csc(C(/N=C2\CCCCCCN2)C2CC2)c1 (stereo unspecified) |  | 17 |  | 50 |  |  |
| CCC(Cc1cccs1)/N=C1\CCCN1 (stereo unspecified) |  |  |  | 35 |  |  |
| CCC(Cc1cccs1)/N=C1\CCCCCCN1 (stereo unspecified) |  |  |  | 44 |  |  |
| c1ccc(C(/N=C2\CCCCCN2)C2CCC2)cc1 (stereo unspecified) |  | 14 |  | 44 |  |  |
| c1ccc(C(/N=C2\CCCCCCN2)c2cccs2)cc1 (stereo unspecified) | 37 | 29 | 37 | 41 |  |  |
| C=CCC(Cc1cccs1)/N=C1\CCCCCN1 (stereo unspecified) | 49 | 14 |  | 65 |  |  |
| c1ccc(C(/N=C2\CCCCCN2)C2CCCC2)cc1 (stereo unspecified) |  | 12 |  | 46 |  |  |
| c1ccc(C(/N=C2\CCCCCCN2)C2CC2)cc1 (stereo unspecified) | 46 | 0 | 26 | 58 |  |  |
| c1csc(C(/N=C2\CCCCCN2)C2CC2)c1 (stereo unspecified) |  | 33 |  | 44 |  |  |
| c1ccc(C(/N=C2\CCCCCCCCCCCN2)c2cccs2)cc1 (stereo unspecified) |  |  |  | 4 |  |  |
| c1ccc(C(/N=C2\CCCCCCN2)c2ccco2)cc1 (stereo unspecified) | 42 | 22 | 29 | 61 |  |  |
| c1ccc(C(/N=C2\CCCCCN2)C2CC2)cc1 (stereo unspecified) | 41 | 5 | 18 | 51 |  |  |
| CC(Cc1cccs1)/N=C1\CCCCCN1 (stereo unspecified) |  | 0 |  | 41 |  |  |
| COc1ccc(C(/N=C2\CCC(C(C)(C)C)CCN2)C2CC2)cc1 (stereo unspecified) |  |  |  | 17 |  |  |
